Calls of active or inactive are those of the source. No cut-off for these calls is given here.

The source of these data is ChEMBL document CHEMBL1765057, “Pyrazolo[4,3-d]pyrimidine bioisostere of roscovitine: evaluation of a novel selective inhibitor of cyclin-dependent kinases with antiproliferative activity” (J Med Chem, 2011).

The target in assay [1] is T1, Retinoblastoma-associated protein (Homo sapiens) (UniProt P06400).
T1 sequence (whole entry): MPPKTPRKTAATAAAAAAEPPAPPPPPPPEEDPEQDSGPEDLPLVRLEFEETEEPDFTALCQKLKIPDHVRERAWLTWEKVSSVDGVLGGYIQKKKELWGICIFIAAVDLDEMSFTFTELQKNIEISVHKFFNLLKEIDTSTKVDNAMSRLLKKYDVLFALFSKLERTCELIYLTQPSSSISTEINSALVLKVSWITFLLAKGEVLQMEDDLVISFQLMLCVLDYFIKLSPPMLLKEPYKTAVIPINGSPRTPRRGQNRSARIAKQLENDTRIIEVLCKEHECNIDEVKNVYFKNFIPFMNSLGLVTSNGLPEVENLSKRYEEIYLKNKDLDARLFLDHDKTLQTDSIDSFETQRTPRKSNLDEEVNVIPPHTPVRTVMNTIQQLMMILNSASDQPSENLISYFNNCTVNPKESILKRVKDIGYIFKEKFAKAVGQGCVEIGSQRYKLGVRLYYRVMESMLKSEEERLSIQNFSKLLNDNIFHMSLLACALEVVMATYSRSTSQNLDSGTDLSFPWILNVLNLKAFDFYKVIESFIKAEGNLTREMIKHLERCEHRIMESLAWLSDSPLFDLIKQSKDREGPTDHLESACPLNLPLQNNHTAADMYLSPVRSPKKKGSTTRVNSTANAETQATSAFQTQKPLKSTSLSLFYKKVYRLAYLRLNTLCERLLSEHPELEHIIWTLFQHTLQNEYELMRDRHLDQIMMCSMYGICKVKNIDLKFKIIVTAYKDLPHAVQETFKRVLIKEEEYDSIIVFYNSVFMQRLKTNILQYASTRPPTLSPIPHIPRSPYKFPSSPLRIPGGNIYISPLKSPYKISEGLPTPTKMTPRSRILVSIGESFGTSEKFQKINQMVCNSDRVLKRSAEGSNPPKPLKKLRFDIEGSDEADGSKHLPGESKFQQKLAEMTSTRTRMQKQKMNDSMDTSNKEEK
The assay is described as follows: Inhibition of retinoblastoma protein in human MCF7 cells assessed as reduction of CDK1 level at 2.5 to 40 uM after 24 hrs by immunoblotting. It is filed as cell-based. Summed up:
(§1)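 Asynchronous, exponentially growing MCF-7 cells were exposed 24 h to a range of concentrations. Total lysates were made in Laemmli buffer, run on SDS-PAGE and blotted to nitrocellulose. Membranes were probed overnight at 4 °C with specific or phosphospecific antibodies (pRb S249/T252, S780, S795, S807/811), with tubulin as loading control and ECL detection.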
Background: Immunoblotting shows a protein as a band on a membrane.

The target in assay [2] is Cellular tumor antigen p53 (Homo sapiens) (UniProt P04637). The assay is described as follows: Induction of p53-dependent transcriptional activity in human MCF7 cells assessed as increase of p21 WAF1 level at 10 uM after 24 hrs by immunofluorescence assay. The following applies: in the assay text read “by immunoblotting analysis” for “by immunofluorescence assay”. It is filed as cell-based. A digest of the protocol:
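MCF-7 cells were exposed 24 h to 10 μM. Total lysates were made in Laemmli buffer, run on SDS-PAGE and blotted to nitrocellulose, then probed with antibodies to p53, p21WAF1 and Mdm-2, with peroxidase secondary and ECL detection.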

In the next assay the test system is HCT-116. The assay is described as follows: Cytotoxicity against human HCT116 cells after 72 hrs by fluoroskan ascent microplate reader analysis. It is filed as functional, cell-based. The note with it: HCT-116, 72 h. Summed up:
(§2)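 Cells were grown in DMEM with 10% FCS and 4 mM glutamine at 37 °C under CO2, then plated at densities suited to each line. Compounds were added as 3-fold dilutions in triplicate for 72 h.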

Another assay relates to U-266. The assay is described as follows: Induction of apoptosis in human U266 cells at 10 uM after 24 hrs. It is filed as functional, cell-based.
A further assay concerns HBL-100. The assay is described as follows: Cytotoxicity against human HBL100 cells after 72 hrs by fluoroskan ascent microplate reader analysis. It is filed as functional, cell-based. The following applies: HBL-100, 72 h. Summed up:
as §2

In a further assay the test system is BT-474. The assay is described as follows: Cytotoxicity against human BT474 cells after 72 hrs by fluoroskan ascent microplate reader analysis. It is filed as functional, cell-based. The following applies: BT-474, 72 h. A digest of the protocol: as §2
Assay [3] has as its target T1, Retinoblastoma-associated protein (Homo sapiens). The assay is described as follows: Inhibition of retinoblastoma protein in human MCF7 cells assessed as reduction of cyclin E level at 2.5 to 40 uM after 24 hrs by immunoblotting. It is filed as cell-based. Summed up: as §1
Assay [4] has as its system MCF7. The assay is described as follows: Cell cycle arrest in human MCF7 cells assessed as accumulation at sub-G1 phase after 24 hrs using propidium iodide and BrdU staining by flow cytometry. It is filed as functional, cell-based. A digest of the protocol:
(§3)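 Subconfluent MCF-7 cells were treated for 24 h at a range of concentrations. They were pulse-labelled with 10 μM BrdU for 30 min at 37 °C, then trypsinized and fixed in ice-cold 70% ethanol. DNA was denatured in 2 M HCl and neutralized with borate. Cells were stained with fluorescein anti-BrdU and with propidium iodide plus RNase A, then analysed by flow cytometry at 488 nm.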
On the technique in general: Dividing cells build labelled thymidine or BrdU into new DNA.

In assay [5] the target is CDK9/cyclin T1 (Homo sapiens) (UniProt O60563+P50750). The assay is described as follows: Inhibition of human recombinant CDK9/cyclin T1 at 10 uM. It is filed as protein-complex assay.
Assay [6] relates to RPMI-8226. The assay is described as follows: Cell cycle arrest in human RPMI8226 cells assessed as accumulation at G2/M phase after 24 hrs using propidium iodide and BrdU staining by flow cytometry. It is filed as functional, cell-based. A digest of the protocol: (§4)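 Asynchronously growing RPMI-8226 multiple myeloma cells were exposed for 24 h. Cells were double-stained with propidium iodide and BrdU and analysed by flow cytometry for G1, S, G2/M and BrdU-positive fractions. The subG1 population was taken as indicative of apoptosis.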

The subject of assay [7] is RPMI-8226. The assay is described as follows: Induction of apoptosis in human RPMI8226 cells assessed as increase in caspase3 activation after 24 hrs by immunoblot analysis. It is filed as functional, cell-based.
Assay [8] has as its target Dual specificity mitogen-activated protein kinase kinase 1 (Homo sapiens) (UniProt Q02750). The assay is described as follows: Inhibition of human recombinant MEK1 at 10 uM.
The test system of another assay is HOS. The assay is described as follows: Cytotoxicity against human HOS cells after 72 hrs by fluoroskan ascent microplate reader analysis. It is filed as functional, cell-based. Summed up: as §2
Assay [9] has as its system MCF7. The assay is described as follows: Cell cycle arrest in human MCF7 cells assessed as decrease in S phase cell population after 24 hrs using propidium iodide and BrdU staining by flow cytometry. It is filed as functional, cell-based. Summed up: as §3
The subject of another assay is A549. The assay is described as follows: Cytotoxicity against human A549 cells after 72 hrs by fluoroskan ascent microplate reader analysis. It is filed as functional, cell-based. The note with it: A549, 72 h. Summed up:
as §2

The target in assay [10] is Ribosomal protein S6 kinase alpha-5 (Homo sapiens) (UniProt O75582). The assay is described as follows: Inhibition of human recombinant MSK1 at 10 uM.
Ribosomal protein S6 kinase alpha-5 (Homo sapiens), sequence (O75582 whole entry, looked up): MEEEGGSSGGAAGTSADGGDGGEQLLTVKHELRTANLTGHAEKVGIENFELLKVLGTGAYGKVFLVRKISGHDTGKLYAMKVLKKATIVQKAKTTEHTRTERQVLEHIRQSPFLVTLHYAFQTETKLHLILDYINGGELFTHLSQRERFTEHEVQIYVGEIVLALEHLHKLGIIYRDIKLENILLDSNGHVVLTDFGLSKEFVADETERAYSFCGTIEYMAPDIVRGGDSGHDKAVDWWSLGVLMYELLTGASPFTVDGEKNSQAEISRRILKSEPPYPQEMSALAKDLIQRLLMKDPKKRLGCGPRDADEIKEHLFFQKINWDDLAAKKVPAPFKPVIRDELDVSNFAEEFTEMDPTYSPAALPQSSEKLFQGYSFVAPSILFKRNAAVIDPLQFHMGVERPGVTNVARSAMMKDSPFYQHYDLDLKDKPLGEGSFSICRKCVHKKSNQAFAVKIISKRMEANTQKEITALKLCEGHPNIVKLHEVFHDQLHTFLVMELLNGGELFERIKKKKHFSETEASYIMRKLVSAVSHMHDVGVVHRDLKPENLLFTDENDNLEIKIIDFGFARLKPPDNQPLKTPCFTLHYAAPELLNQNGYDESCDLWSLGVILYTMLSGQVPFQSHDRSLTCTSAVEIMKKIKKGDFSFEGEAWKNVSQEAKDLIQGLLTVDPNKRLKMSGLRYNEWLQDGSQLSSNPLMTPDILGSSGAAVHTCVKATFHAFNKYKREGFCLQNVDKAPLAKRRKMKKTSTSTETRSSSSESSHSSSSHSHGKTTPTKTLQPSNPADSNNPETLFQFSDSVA
Assay [11] addresses MAP kinase-activated protein kinase 5 (Homo sapiens) (UniProt Q8IW41). The assay is described as follows: Inhibition of human recombinant PRAK at 10 uM.
For a further assay, the system named is CCRF-CEM. The assay is described as follows: Cytotoxicity against human CEM cells after 72 hrs by fluoroskan ascent microplate reader analysis. It is filed as functional, cell-based. A digest of the protocol:
as §2

Assay [12] relates to RPMI-8226. The assay is described as follows: Cell cycle arrest in human RPMI8226 cells assessed as reduction of actively replicating DNA level at 80 uM after 24 hrs using propidium iodide and BrdU staining by flow cytometry. It is filed as functional, cell-based. Summed up:
as §4

A further assay has as its system HeLa. The assay is described as follows: Cytotoxicity against human HeLa cells after 72 hrs by fluoroskan ascent microplate reader analysis. It is filed as functional, cell-based. A digest of the protocol:
as §2

Assay [13] relates to MCF7. The assay is described as follows: Cell cycle arrest in human MCF7 cells assessed as accumulation at G2/M phase after 24 hrs using propidium iodide and BrdU staining by flow cytometry. It is filed as functional, cell-based. A digest of the protocol:
as §3

Assay [14] addresses T1, Retinoblastoma-associated protein (Homo sapiens). The assay is described as follows: Inhibition of retinoblastoma protein in human MCF7 cells assessed as reduction of CDK4 level at 2.5 to 40 uM after 24 hrs by immunoblotting. It is filed as cell-based. Summed up: as §1
The test system of assay [15] is RPMI-8226. The assay is described as follows: Cytotoxicity against human RPMI8226 cells after 72 hrs by fluoroskan ascent microplate reader analysis. It is filed as functional, cell-based. The note with it: RPMI-8226, 72 h. A digest of the protocol: as §2

Dual specificity mitogen-activated protein kinase kinase 1 (Homo sapiens), sequence (Q02750 whole entry): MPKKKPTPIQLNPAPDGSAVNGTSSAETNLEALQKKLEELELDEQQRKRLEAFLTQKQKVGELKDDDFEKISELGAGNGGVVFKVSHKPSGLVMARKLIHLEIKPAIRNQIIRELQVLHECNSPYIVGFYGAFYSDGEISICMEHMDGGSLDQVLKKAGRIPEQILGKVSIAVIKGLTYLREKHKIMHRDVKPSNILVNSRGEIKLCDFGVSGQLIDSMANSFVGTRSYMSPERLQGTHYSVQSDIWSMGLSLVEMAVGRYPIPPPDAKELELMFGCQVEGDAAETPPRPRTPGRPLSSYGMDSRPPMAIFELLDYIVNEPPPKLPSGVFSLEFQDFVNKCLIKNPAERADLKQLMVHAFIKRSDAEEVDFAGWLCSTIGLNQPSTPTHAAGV
MAP kinase-activated protein kinase 5 (Homo sapiens), sequence (Q8IW41 whole entry): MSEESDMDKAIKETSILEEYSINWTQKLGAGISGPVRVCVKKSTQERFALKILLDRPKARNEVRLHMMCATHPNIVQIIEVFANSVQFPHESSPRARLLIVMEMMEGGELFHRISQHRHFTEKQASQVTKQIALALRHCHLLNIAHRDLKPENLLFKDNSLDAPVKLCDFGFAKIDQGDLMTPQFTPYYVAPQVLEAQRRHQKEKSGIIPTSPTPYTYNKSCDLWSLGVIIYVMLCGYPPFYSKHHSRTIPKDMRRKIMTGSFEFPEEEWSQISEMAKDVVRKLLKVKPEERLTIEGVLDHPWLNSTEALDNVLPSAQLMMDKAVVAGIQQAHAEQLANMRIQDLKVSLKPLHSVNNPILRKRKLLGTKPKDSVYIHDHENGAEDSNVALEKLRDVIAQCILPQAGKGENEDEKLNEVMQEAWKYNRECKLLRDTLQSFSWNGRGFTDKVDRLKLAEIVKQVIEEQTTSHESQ
Cellular tumor antigen p53 (Homo sapiens), sequence (P04637 whole entry, looked up): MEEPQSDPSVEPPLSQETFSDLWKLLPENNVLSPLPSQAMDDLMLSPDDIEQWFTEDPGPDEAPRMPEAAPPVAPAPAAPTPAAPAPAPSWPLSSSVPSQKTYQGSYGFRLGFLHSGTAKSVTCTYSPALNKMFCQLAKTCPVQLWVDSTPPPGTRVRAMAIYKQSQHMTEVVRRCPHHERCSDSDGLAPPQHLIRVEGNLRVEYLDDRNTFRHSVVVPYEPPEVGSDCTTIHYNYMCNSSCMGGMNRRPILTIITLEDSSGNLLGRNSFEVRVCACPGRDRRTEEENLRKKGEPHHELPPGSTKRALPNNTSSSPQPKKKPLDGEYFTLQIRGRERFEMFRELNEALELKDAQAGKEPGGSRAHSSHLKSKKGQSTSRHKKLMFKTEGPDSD

The term inhibition denotes the change of the read-out against control, counted positive when it falls. Usually IC50 stands for the point on the concentration scale where inhibition reaches its midpoint. A lower IC50 goes with higher potency. `CC[C@H](CO)Nc1nc(NCc2ccccc2)c2[nH]nc(C(C)C)c2n1`: the inhibition entry in assay [1] and in [3] was “inactive” each time. The outcome (in [2]; with U-266; in the assay with MCF7 [4]; in the assay with RPMI-8226 [6]; with RPMI-8226 [7]; in the assay on MCF7 [9]) was Active. Besides, the result in the assay on RPMI-8226 [12] and with MCF7 [13] was Active. For the same compound, the IC50 in the assay on HCT-116 was determined as 11 µM; in the assay on HBL-100 it was 11.3 µM; in the assay on BT-474, 8.5 µM; with HOS, 7.5 µM; with A549, 7.1 µM; with CCRF-CEM it was 3.8 µM. Further, the half-inhibitory concentration (IC50) worked out at 6.9 µM in the assay on HeLa and 3.6 µM with RPMI-8226 [15]. Also, the inhibition in assay [5] was 90%; in assay [8] it was 58%; in [10], 39%; in assay [11] it was 30%. In addition, the inhibition entry in [14] was “Active”.
